Data as given in ChEMBL document CHEMBL4725349, “Discovery of First-in-Class Protein Arginine Methyltransferase 5 (PRMT5) Degraders” (J Med Chem, 2020).
The source made the active and inactive calls. The calls are words filed in the database; no cut-off is given here.

Legend:
[1] = target: T1, von Hippel-Lindau disease tumor suppressor/Protein arginine N-methyltransferase 5 (Homo sapiens, UniProt O14744+P40337); experiment: Induction of VHL-mediated PRMT5 degradation in human MCF7 cells at 5 uM incubated for 6 days by Western blot analysis; type: cell-based; settings: time 6.0 day
T1 sequence (O14744 whole entry, looked up): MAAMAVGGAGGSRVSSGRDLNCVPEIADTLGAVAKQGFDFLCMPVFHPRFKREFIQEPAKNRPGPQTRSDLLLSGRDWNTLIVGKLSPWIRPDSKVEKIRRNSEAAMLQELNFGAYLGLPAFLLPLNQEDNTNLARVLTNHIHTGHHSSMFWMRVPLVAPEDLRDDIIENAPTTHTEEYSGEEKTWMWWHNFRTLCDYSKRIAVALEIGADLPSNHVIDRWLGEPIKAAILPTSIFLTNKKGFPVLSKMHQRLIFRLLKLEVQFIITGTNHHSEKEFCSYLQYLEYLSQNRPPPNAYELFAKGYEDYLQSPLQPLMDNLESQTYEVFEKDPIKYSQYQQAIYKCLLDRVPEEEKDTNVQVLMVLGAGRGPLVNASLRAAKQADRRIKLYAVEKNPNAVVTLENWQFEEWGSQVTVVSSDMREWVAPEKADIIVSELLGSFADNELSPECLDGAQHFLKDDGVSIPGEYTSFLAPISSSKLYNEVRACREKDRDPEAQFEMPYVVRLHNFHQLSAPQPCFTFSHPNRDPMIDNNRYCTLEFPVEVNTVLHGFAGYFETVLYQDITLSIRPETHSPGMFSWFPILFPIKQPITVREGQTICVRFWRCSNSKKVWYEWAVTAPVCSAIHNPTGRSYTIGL
T1 sequence (P40337 whole entry, looked up): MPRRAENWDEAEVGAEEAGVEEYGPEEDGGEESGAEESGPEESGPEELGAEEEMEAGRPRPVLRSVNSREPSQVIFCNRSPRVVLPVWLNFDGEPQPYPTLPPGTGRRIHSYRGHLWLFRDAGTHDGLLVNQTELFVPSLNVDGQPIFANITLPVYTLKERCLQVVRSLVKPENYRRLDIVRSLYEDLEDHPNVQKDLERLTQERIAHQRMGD
Method in brief: (§1)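 MCF-7 cells treated 6 d (0.2, 1 and 5 μM for initial screen, or indicated concentrations). RIPA lysates immunoblotted for PRMT5. Band intensity quantified by densitometry to derive DC50 and Dmax as mean ± SD from three independent experiments; screening blots representative of at least two.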

MCF7 = experiment: Antiproliferative activity against human MCF7 cells at 0.1 to 10 uM incubated for 6 days by CellTiter-Glo assay; type: functional, cell-based; settings: dose microM 0.1-10, time 6.0 day
Method in brief: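 MCF-7 in DMEM + 10% FBS at 37 °C, 5% CO2. Cells exposed to graded concentrations for 6 d, medium with compound refreshed every other day. CellTiter-Glo luminescence, expressed as viability relative to DMSO control; mean ± SD, n = 3.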

PRMT5/MEP50 complex = PRMT5/MEP50 complex (Homo sapiens, UniProt O14744); experiment: Inhibition of human PRMT5/MEP50 assessed as reduction in methyltransferase activity using histone 4 peptide as substrate in presence of [3H]SAM incubated for 30 mins; type: protein-complex assay
Chain of PRMT5/MEP50 complex (O14744 whole entry): as the sequence (O14744 whole entry, looked up) above
Chain of PRMT5/MEP50 complex (Q9BQA1 whole entry, further chain): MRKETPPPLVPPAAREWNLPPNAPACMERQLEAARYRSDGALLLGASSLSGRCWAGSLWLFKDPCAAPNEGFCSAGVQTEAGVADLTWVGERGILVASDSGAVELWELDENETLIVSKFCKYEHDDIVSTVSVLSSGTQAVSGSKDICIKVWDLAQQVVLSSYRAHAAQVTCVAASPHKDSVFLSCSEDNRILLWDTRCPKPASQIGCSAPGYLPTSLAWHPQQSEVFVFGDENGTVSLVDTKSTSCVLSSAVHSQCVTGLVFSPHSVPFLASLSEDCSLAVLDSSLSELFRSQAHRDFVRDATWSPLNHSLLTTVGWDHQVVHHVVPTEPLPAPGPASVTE
Method in brief: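 Radiometric FlashPlate assay tracking transfer of the 3H-methyl group from SAM (1 μM) to biotinylated H4 (1–15) peptide by human PRMT5/MEP50 (5 nM). Compounds were preincubated with enzyme and substrate for 20 min at rt. They were tested at 10 concentrations in threefold serial dilution from 5 μM, in duplicate. IC50 is reported as mean ± SD.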

[2] = target: T1, von Hippel-Lindau disease tumor suppressor/Protein arginine N-methyltransferase 5; experiment: Induction of VHL-mediated PRMT5 degradation in human MCF7 cells at 0.2 to 5 uM incubated for 6 days by Western blot analysis; type: cell-based; settings: dose microM 0.2-5, time 6.0 day; method in brief: as §1
[3] = target: PRMT5/MEP50 complex (Homo sapiens) (UniProt O14744+Q9BQA1); experiment: Inhibition of human PRMT5/MEP50 assessed as reduction in methyltransferase activity at 5 uM using histone 4 peptide as substrate in presence of [3H]SAM incubated for 30 mins; type: protein-complex assay
HeLa = experiment: Antiproliferative activity against human HeLa cells assessed as reduction in cell viability at 0.1 to 10 uM supplemented with fresh medium containing compound every other day for 6 days by CellTiter-Glo assay; type: functional, cell-based; settings: dose microM 0.1-10, time 6.0 day
Method in brief: (§2)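 HeLa, A549 and A172 grown in DMEM + 10% FBS; Jurkat in RPMI 1640 + 10% FBS; all at 37 °C, 5% CO2. Cells seeded, then treated 6 d with test agent, medium plus compound renewed every other day. Viability read by CellTiter-Glo and normalized to DMSO-treated cells; mean ± SD, n = 3.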

Jurkat = experiment: Antiproliferative activity against human Jurkat cells assessed as reduction in cell viability at 0.1 to 10 uM supplemented with fresh medium containing compound every other day for 6 days by CellTiter-Glo assay; type: functional, cell-based; settings: dose microM 0.1-10, time 6.0 day; method in brief: as §2
A549 = experiment: Antiproliferative activity against human A549 cells assessed as reduction in cell viability at 0.1 to 10 uM supplemented with fresh medium containing compound every other day for 6 days by CellTiter-Glo assay; type: functional, cell-based; settings: dose microM 0.1-10, time 6.0 day; method in brief: as §2
A 172 = experiment: Antiproliferative activity against human A172 cells assessed as reduction in cell viability at 0.1 to 10 uM supplemented with fresh medium containing compound every other day for 6 days by CellTiter-Glo assay; type: functional, cell-based; settings: dose microM 0.1-10, time 6.0 day; method in brief: as §2
[4] = target: T1, von Hippel-Lindau disease tumor suppressor/Protein arginine N-methyltransferase 5; experiment: Induction of VHL-mediated PRMT5 degradation in human MCF7 cells assessed as reduction in SDMA level incubated for 6 days by Western blot analysis; type: cell-based; settings: dose microM 0.1-3, time 6.0 day
Method in brief: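 SDMA read-out: MCF-7 cells given 0.1, 0.3, 1 or 3.0 μM for 6 d; global symmetric dimethylarginine detected on western blot with anti-SDMA antibody.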

Activity [1]	Activity [2]	Structure (SMILES)	Activity (MCF7)	further results
–	inactive	Cc1ncsc1-c1ccc(CNC(=O)[C@@H]2C[C@@H](O)CN2C(=O)[C@@H](NC(=O)CCOCCOCCOCCC(=O)N2CC(Nc3cc(C(=O)NC[C@H](O)CN4CCc5ccccc5C4)ncn3)C2)C(C)(C)C)cc1	–	–
inactive	–	Cc1ncsc1-c1ccc([C@H](C)NC(=O)[C@@H]2C[C@@H](O)CN2C(=O)[C@@H](NC(=O)COCCOCCOCCOCCOCC(=O)N2CC(Nc3cc(C(=O)NC[C@H](O)CN4CCCCC4)ncn3)C2)C(C)(C)C)cc1	inactive	inhibition [3]: 58%
–	inactive	Cc1ncsc1-c1ccc(CNC(=O)[C@@H]2C[C@@H](O)CN2C(=O)[C@@H](NC(=O)CCOCCOCCC(=O)N2CC(Nc3cc(C(=O)NC[C@H](O)CN4CCc5ccccc5C4)ncn3)C2)C(C)(C)C)cc1	–	–
inactive	–	O=C(NC[C@H](O)CN1CCc2ccccc2C1)c1cc(NC2COC2)ncn1	–	Activity (HeLa): Active; Activity (Jurkat): Active; Activity (A549): Active; Activity (A 172): Active; Activity [4]: Dose-dependent effect

Structure (SMILES)	Activity [1]	Activity [2]	Activity (MCF7)	further results
Cc1ncsc1-c1ccc([C@H](C)NC(=O)[C@H]2C[C@H](O)CN2C(=O)[C@@H](NC(=O)COCCOCCOCCOCCOCC(=O)N2CC(Nc3cc(C(=O)NC[C@H](O)CN4CCc5ccccc5C4)ncn3)C2)C(C)(C)C)cc1	inactive	–	inactive	IC50 (PRMT5/MEP50 complex): 12 nM
